Publication PMC5268740 (New journal of chemistry = Nouveau journal de chimie, 2016)
Several values for one entry are separate records, joined by “and”; a condition that tells them apart may be missing. Identical values can stand only once.

Columns and labels:
Type in all cases: physicochemical
[1] = Absorption spectroscopy of bacteriochlorins; conditions: for Bmax abs / IQy/IB / Qy abs / Qy abs fwhm / ∑Qy/∑B: room temperature; for bathochromic shift in the Qy band relative to that for B2: in DMF or water
[2] = Excited-state photophysical properties; conditions: for Φf (fluorescence quantum yield) / Φisc (intersystem crossing yield) / τS (lifetime of lowest singlet excited state) / kf^−1 / kic^−1 / kisc^−1 / Φic (internal conversion yield): room temperature; for kf^−1 / kic^−1 / kisc^−1: kx = Φx/τS; for Φic (internal conversion yield): Φic = 1 - Φf - Φisc
[3] = Fluorescence emission spectroscopy of bacteriochlorins; conditions: for Qy em / Qy em fwhm: room temperature
How it was run: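 Absorption and fluorescence spectra were recorded at room temperature in DMF and in […] water (one analogue in DMSO). The Qy/B ratio is the ratio of integrated Qy to integrated B absorption intensity. The Stokes shift is the Qy fluorescence maximum minus the Qy absorption peak.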

[4] = Water solubility / aggregation by absorption versus concentration in water; conditions: neat deionized water, 1000-fold concentration range (∼200–700 µM to ∼0.20–0.70 µM)
How it was run: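 Absorption spectra were taken in neat deionized water over a ~1000-fold concentration range (~200–700 µM to ~0.20–0.70 µM). Pathlength was changed reciprocally ([…]), and spectra were normalized at the Qy band. Concentration was calculated from absorbance in the 1-cm cuvette assuming ε(Qy) = 120,000 M−1cm−1.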

Substance | Bmax abs ([1]; DMF) | IQy/IB ([1]; DMF) | Qy abs ([1]; DMF) | Qy abs fwhm ([1]; DMF) | ∑Qy/∑B ([1]; DMF) | Bmax abs ([1]; water with 5% DMF as cosolvent) | IQy/IB ([1]; water with 5% DMF as cosolvent) | Qy abs ([1]; water with 5% DMF as cosolvent) | Qy abs fwhm ([1]; water with 5% DMF as cosolvent) | ∑Qy/∑B ([1]; water with 5% DMF as cosolvent) | Φf (fluorescence quantum yield) ([2]; DMF) | Φisc (intersystem crossing yield) ([2]; DMF) | τS (lifetime of lowest singlet excited state) ([2]; DMF) | kf^−1 ([2]; DMF) | kic^−1 ([2]; DMF) | kisc^−1 ([2]; DMF) | Φic (internal conversion yield) ([2]; DMF) | reduction of Φf in water vs DMF [2] | Φf (fluorescence quantum yield) ([2]; water with 5% DMF as cosolvent) | Φisc (intersystem crossing yield) ([2]; water with 5% DMF as cosolvent) | also measured
2,12-Bis[3,5-bis(3,6,9,12,15,18,21,24-octaoxahexacosanyl-26-amidomethyl)phenyl]-15^2-N-(3-carboxypropyl)-3-methoxycarbonyl-5-methoxy-8,8,18,18-tetramethylbacteriochlorin-13,15-dicarboimide [B5] | 375 nm | 0.78 | 808 nm | 32 nm | 0.50 | 376 nm | 0.50 | 819 nm | 36 nm | 0.38 | 0.13 | 0.29 | 1.7 ns and 1.70 ns | 13 ns | 3 ns | 6 ns | 0.58 | 87% | 0.017 | 0.08 | bathochromic shift of the Qy absorption band compared to B4 and II ([1]; DMF and water): ~50 nm; difference in kf between the two media (DMF and water) ([2]; DMF versus water): 6.5 fold; τS (lifetime of lowest singlet excited state) ([2]; water with 5% DMF as cosolvent): 1.4 ns and 1.40 ns; kf^−1 ([2]; water with 5% DMF as cosolvent): 84 ns; kic^−1 ([2]; water with 5% DMF as cosolvent): 2 ns; kisc^−1 ([2]; water with 5% DMF as cosolvent): 18 ns; Φic (internal conversion yield) ([2]; water with 5% DMF as cosolvent): 0.90; (Stokes) shift of Qy fluorescence maximum from Qy absorption peak ([3]; DMF): 11 nm; Qy em ([3]; DMF): 819 nm; Qy em fwhm ([3]; DMF): 35 nm; (Stokes) shift of Qy fluorescence maximum from Qy absorption peak ([3]; water): 15 nm; Qy em ([3]; water with 5% DMF as cosolvent): 834 nm; Qy em fwhm ([3]; water with 5% DMF as cosolvent): 44 nm; aggregation in water from absorption versus concentration [4]: obvious band broadening indicating some degree of aggregation
2,12-Bis[3,5-bis(11-methoxy-3,6,9-trioxaundecylamidomethyl)phenyl]-15-(7-carboxy-1-heptyl)-3,13-dimethoxycarbonyl-5-methoxy-8,8,18,18-tetramethylbacteriochlorin [B4] | 377 nm | 0.63 | 754 nm | 30 nm | 0.55 | 368 nm | 0.62 | 753 nm | 32 nm | 0.52 | 0.12 | 0.33 | 3.46 ns | 28 ns | 6 ns | 10 ns | 0.55 | 71% | 0.035 | 0.31 | bathochromic shift in the Qy band relative to that for B2 [1]: ~28 nm; τS (lifetime of lowest singlet excited state) ([2]; water with 5% DMF as cosolvent): 3.21 ns; kf^−1 ([2]; water with 5% DMF as cosolvent): 92 ns; kic^−1 ([2]; water with 5% DMF as cosolvent): 5 ns; kisc^−1 ([2]; water with 5% DMF as cosolvent): 10 ns; Φic (internal conversion yield) ([2]; water with 5% DMF as cosolvent): 0.65; Qy em ([3]; DMF): 760 nm; Qy em fwhm ([3]; DMF): 31 nm; Qy em ([3]; water with 5% DMF as cosolvent): 759 nm; Qy em fwhm ([3]; water with 5% DMF as cosolvent): 33 nm
3,13-Dimethoxycarbonyl-2,12-bis[3,5-bis(3,6,9,12,15,18,21,24-octaoxahexacosanyl-26-amidomethyl)phenyl]-5-methoxy-8,8,18,18-tetramethylbacteriochlorin [II] | 373 nm | 0.79 | 750 nm | 24 nm | 0.42 | 369 nm | 0.75 | 751 nm | 26 nm | 0.40 | 0.11 | 0.32 | 3.02 ns | 27 ns | 5 ns | 9 ns | 0.57 | 29% | 0.078 | 0.31 | bathochromic shift in the Qy band relative to that for B2 [1]: ~25 nm; τS (lifetime of lowest singlet excited state) ([2]; water with 5% DMF as cosolvent): 2.96 ns; kf^−1 ([2]; water with 5% DMF as cosolvent): 38 ns; kic^−1 ([2]; water with 5% DMF as cosolvent): 5 ns; kisc^−1 ([2]; water with 5% DMF as cosolvent): 10 ns; Φic (internal conversion yield) ([2]; water with 5% DMF as cosolvent): 0.61; Qy em ([3]; DMF): 756 nm; Qy em fwhm ([3]; DMF): 27 nm; (Stokes) shift of Qy fluorescence maximum from Qy absorption peak ([3]; water): 8–9 nm; Qy em ([3]; water with 5% DMF as cosolvent): 760 nm; Qy em fwhm ([3]; water with 5% DMF as cosolvent): 31 nm
15-[4-(3-Carboxyethyl)phenyl]-3,13-dimethoxycarbonyl-2,12-bis[3,5-bis(3,6,9,12,15,18,21,24-octaoxahexacosanyl-26-amidomethyl)phenyl]-5-methoxy-8,8,18,18-tetramethylbacteriochlorin [B3] | 375 nm | 0.74 | 741 nm | 23 nm | 0.52 | 374 nm | 0.81 | 742 nm | 24 nm | 0.57 | 0.21 | 0.47 | 3.27 ns | 15 ns | 10 ns | 7 ns | 0.32 | 38% | 0.13 | 0.45 | bathochromic shift in the Qy band relative to that for B2 [1]: ~16 nm; τS (lifetime of lowest singlet excited state) ([2]; water with 5% DMF as cosolvent): 3.39 ns; kf^−1 ([2]; water with 5% DMF as cosolvent): 27 ns; kic^−1 ([2]; water with 5% DMF as cosolvent): 8 ns; kisc^−1 ([2]; water with 5% DMF as cosolvent): 8 ns; Φic (internal conversion yield) ([2]; water with 5% DMF as cosolvent): 0.42; Qy em ([3]; DMF): 748 nm; Qy em fwhm ([3]; DMF): 27 nm; (Stokes) shift of Qy fluorescence maximum from Qy absorption peak ([3]; water): 8–9 nm; Qy em ([3]; water with 5% DMF as cosolvent): 750 nm; Qy em fwhm ([3]; water with 5% DMF as cosolvent): 28 nm
